Four compounds from ChEMBL document CHEMBL5143726, “Neutrophil Elastase-Activatable Prodrugs Based on an Alkoxyamine Platform to Deliver Alkyl Radicals Cytotoxic to Tumor Cells” (J Med Chem, 2022) can be followed below.

The test system of data set [1] is U-87 MG. Kind of data set: Cytotoxicity against human U87 cells assessed as reduction in cell viability measured after 24 to 72 hrs in presence of human neutrophil elastase by PrestoBlue reagent based assay. In kind it is functional. Conditions: dose 100-400 µM, time 24-72 hrs; for Activity: U-87MG ATCC, DDE = dose-dependent effect; for CC50: read-out: LC50 (the source's name). The method, boiled down:
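U87 cells cultured 48 h, medium changed to serum-free DMEM; prodrug (0–400 μM) plus human neutrophil elastase 0.68 μM added, 1 h incubation, then 10% serum added to stop enzyme and cells held 24, 48 or 72 h. Viability via resazurin (PrestoBlue), 30 min at 37 °C, fluorescence ex 560/em 590 nm.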

Data set [2] is described as follows: Prodrug activation assessed as urokinase mediated TEMPO release.
Data set [3] has as its system U-87 MG. The experiment in a line: Cytotoxicity against human U87 cells assessed as cell viability at 100 to 400 uM measured after 24 to 72 hrs in absence of human neutrophil elastase by PrestoBlue reagent based assay. Conditions: dose 100-400 µM, time 24-72 hrs. Format: functional, U-87MG ATCC. A digest of the protocol: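 U87 glioblastoma (DMEM, 10% FBS, 37 °C, 5% CO2) seeded 48 h, medium swapped to serum-free DMEM; prodrug 0–400 μM added without elastase, 1 h, then 10% serum restored; incubation 24, 48 or 72 h. Viability by resazurin-to-resorufin conversion (PrestoBlue, 1/10 volume, 30 min 37 °C), fluorescence ex 560/em 590 nm.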

Data set [4] concerns U-87 MG. The experiment in a line: Induction of apoptosis in human U87 cells assessed as reduction in cell membrane integrity at 75 to 250 uM measured after 48 hrs in presence of human neutrophil elastase. Format: functional, cell-based. Conditions: U-87MG ATCC, dose 75-250 µM. A digest of the protocol: (§1)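 Serum-free U87 exposure to alkoxyamine 75, 150 or 250 μM with HNE 0.68 μM for 1 h, then 10% serum; followed 1–48 h. Live-cell RealTime-Glo reagent added, 60 min at 37 °C: annexin V phosphatidylserine binding by luminescence, membrane loss by cell-impermeant DNA dye fluorescence (ex 485/em 530 nm). Controls: HNE alone, untreated cells, doxorubicin 2 μM.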

Data set [5] deals with U-87 MG. The experiment in a line: Induction of apoptosis in human U87 cells assessed as activation of caspase3/7 at 75 to 250 uM measured after 48 hrs in presence of human neutrophil elastase by luminescence based multimode microplate reader assay. Format: functional, cell-based. Conditions: U-87MG ATCC, dose 75-250 µM. The method, boiled down: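 U87 cells in serum-free DMEM given alkoxyamine (75, 150, 250 μM) plus HNE 0.68 μM for 1 h, then 10% serum added; sampled at 1, 3, 7, 24, 48 h. Caspase 3/7 read by lytic luminogenic substrate reagent, 15 min at room temperature, luminescence. Controls: HNE alone, cells alone, doxorubicin 2 μM.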

The subject of data set [6] is U-87 MG. Kind of data set: Induction of apoptosis in human U87 cells assessed as phosphatidylserine translocation at 75 to 250 uM measured after 48 hrs in presence of human neutrophil elastase. In kind it is functional, cell-based. Conditions: U-87MG ATCC, dose 75-250 µM. A digest of the protocol: as §1
Data set [7] is described as follows: Prodrug activation assessed as human neutrophil elastase mediated TEMPO release by EPR spectometric analysis. A digest of the protocol:
(§2)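 Human neutrophil elastase (20 nM final) with prodrug (300 μM final) in 50 mM HEPES, 150 mM NaCl, 5 mM CaCl2, 0.05% IGEPAL, pH 7.4, in capillaries at 37 °C; released stable nitroxide (TEMPO or DBNO) quantified by EPR against internal spectrometer calibration.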

The nature of data set [8]: Prodrug activation assessed as human neutrophil elastase mediated DBNO release by EPR spectometric analysis. The method, boiled down: as §2
Data set [9] deals with U-87 MG. The experiment in a line: Cytotoxicity against human U87 cells assessed as reduction in cell viability at 400 uM measured after 48 hrs in absence of human neutrophil elastase by PrestoBlue reagent based assay. Format: functional. Conditions: U-87MG ATCC. The method, boiled down: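 U87 glioblastoma cells grown 48 h in DMEM/10% FBS, then switched to serum-free DMEM; prodrug (400 μM) added without elastase, serum restored to 10% after 1 h, cells kept 48 h at 37 °C. Viability by resazurin (PrestoBlue) reduction, 30 min at 37 °C, fluorescence ex 560/em 590 nm.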

Molecules are shown by their SMILES. Active and inactive are the calls of the source. The rule behind the calls is not given here. Where a SMILES comes first, the peptide text is derived from it.

Turning to `CC(ON1C(C)(C)CCCC1(C)C)c1ccc(NC(=O)[C@@H](NC(=O)[C@@H]2CCCN2C(=O)[C@H](C)NC(=O)[C@H](C)NC(=O)CCC(=O)O)C(C)C)cc1` (some centres not stated) (HELM PEPTIDE1{[O=C(O)CCC(=O)[*:2]].A.A.P.V.[CC(ON1C(C)(C)CCCC1(C)C)c1ccc(N[*:1])cc1]}$$$$V2.0), the Activity entry in data set [1] was “Dde”; in data set [3], 100%. Moreover, in data set [1], the CC50 is 150 µM. Also, the Drug metabolism result is “Metabolite_Notdetected” in data set [2] and “Metabolite_Detected” in data set [7]. Besides, the result in [4], in [5] and in data set [6] was Active.
For the compound `CC(ON(C(C)(C)C)C(C)(C)C)c1ccc(NC(=O)[C@@H](NC(=O)[C@@H]2CCCN2C(=O)[C@H](C)NC(=O)[C@H](C)NC(=O)CCC(=O)O)C(C)C)cc1` (some centres not stated) (HELM PEPTIDE1{[O=C(O)CCC(=O)[*:2]].A.A.P.V.[CC(ON(C(C)(C)C)C(C)(C)C)c1ccc(N[*:1])cc1]}$$$$V2.0), in [8], the Drug metabolism result is recorded as “Metabolite_Detected”. In data set [1], the Activity result is “Dde” and the CC50 is 150 µM.
On to `CC(ON1C(C)(C)CCCC1(C)C)c1ccc(OC(=O)[C@@H](NC(=O)[C@@H]2CCCN2C(=O)[C@H](C)NC(=O)[C@H](C)NC(=O)CCC(=O)O)C(C)C)cc1` (some centres not stated) (HELM PEPTIDE1{[O=C(O)CCC(=O)[*:2]].A.A.P.V.[CC(ON1C(C)(C)CCCC1(C)C)c1ccc(O[*:1])cc1]}$$$$V2.0), for which the CC50 in [1] is 150 µM. For the same compound, in data set [9], the outcome was Active. Besides, the Drug metabolism entry in data set [7] is “Metabolite_Detected”.
On to `CC(ON(C(C)(C)C)C(C)(C)C)c1ccc(OC(=O)[C@@H](NC(=O)[C@@H]2CCCN2C(=O)[C@H](C)NC(=O)[C@H](C)NC(=O)CCC(=O)O)C(C)C)cc1` (some centres not stated) (HELM PEPTIDE1{[O=C(O)CCC(=O)[*:2]].A.A.P.V.[CC(ON(C(C)(C)C)C(C)(C)C)c1ccc(O[*:1])cc1]}$$$$V2.0), for which the Drug metabolism entry in data set [8] is reported as “Metabolite_Detected”. In data set [1], the Activity entry was “Dde” and the CC50 turned out to be 150 µM.
